ChEMBL document CHEMBL4177761, “Highlights of the Structure-Activity Relationships of Benzimidazole Linked Pyrrolidines Leading to the Discovery of the Hepatitis C Virus NS5A Inhibitor Pibrentasvir (ABT-530)” (J Med Chem, 2018)
Residue numbers refer to the chain shown, from its start. ≈ marks a conversion by molar mass, not a printed value.

How the values were obtained:
[1] = AUC (0 to infinity) in mouse at 3 mg/kg, po by LC-MS method; format: ADME, organism-based; design: dose 3 mg/kg, route oral, time infinity; settings: in vivo
Summary of the method: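 Single dose, 3 mg/kg, in mouse or rat. IV vehicle: DMSO:Tween 80:PEG-400:D5W 2:5:20:73 (v/v). PO vehicle: Phosol 53 MCT:PEG-400:Poloxamer 124:Cremophor RH40 40:20:20:20 (w/w). Acetonitrile protein precipitation, then LC-MS/MS in negative-ion MRM against an internal standard; LOQ ~20 ng/mL.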

[2] = Intrinsic clearance in rat microsomes; format: ADME, Microsome
[3] = Intrinsic clearance in human microsomes; format: ADME, Microsome
[4] = Solubility of the compound by CLND method; format: physicochemical
[5] = Lipophilicity, log D of the compound by HPLC method; format: physicochemical
[6] = test system: T1, Nonstructural protein 5A (Hepatitis C virus), Q5L478 [Y93H]; test: Inhibition of NS5A Y93H mutant in HuH7 cell infected HCV genotype 1b Con1 assessed as decrease in viral replication after 4 days by luciferase reporter gene assay relative to wild type protein; settings: Hepatitis C virus (isolate Con1)
T1 sequence (whole entry): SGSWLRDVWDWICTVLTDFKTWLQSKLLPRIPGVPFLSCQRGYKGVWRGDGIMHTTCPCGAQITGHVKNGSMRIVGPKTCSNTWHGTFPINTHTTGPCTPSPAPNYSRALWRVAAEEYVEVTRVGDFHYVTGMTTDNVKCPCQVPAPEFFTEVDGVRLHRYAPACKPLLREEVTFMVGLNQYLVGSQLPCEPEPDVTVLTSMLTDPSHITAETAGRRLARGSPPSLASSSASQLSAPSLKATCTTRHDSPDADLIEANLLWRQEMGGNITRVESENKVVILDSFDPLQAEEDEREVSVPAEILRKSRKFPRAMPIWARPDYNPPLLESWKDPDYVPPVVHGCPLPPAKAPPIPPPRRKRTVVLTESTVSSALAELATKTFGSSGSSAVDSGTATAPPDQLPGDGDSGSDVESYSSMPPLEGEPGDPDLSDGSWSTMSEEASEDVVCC
Summary of the method: (§1)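 Stable subgenomic luciferase replicons in Huh-7 cells: genotype 1b-Con1 carrying NS5A Y93H or Y93N, tested alongside the wild-type replicon. Cells are incubated 4 days with compound in DMEM with 5% FBS. Luciferase read-out, EC50 from a 4-parameter logistic fit, expressed as fold change versus wild type.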

[7] = target: T2, Nonstructural protein 5A (Hepatitis C virus) (UniProt Q5L478); test: Inhibition of NS5A Q30E mutant in HuH7 cell infected HCV genotype 1a H77 assessed as decrease in viral replication after 4 days by luciferase reporter gene assay relative to wild type protein; settings: Hepatitis C virus (isolate H77)
T2 sequence (whole entry): T1 sequence (whole entry) with H93Y
Summary of the method: as §1, with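 “1a-H77” for “1b-Con1”, “NS5A substitutions M28T, Q30E, Q30R, Y93C,” for “NS5A”, “by” for “from a”, “and” for “expressed as”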

[8] = test system: T3, Nonstructural protein 5A (Hepatitis C virus), Q5L478 [Y93C]; test: Inhibition of NS5A Y93C mutant in HuH7 cell infected HCV genotype 1a H77 assessed as decrease in viral replication after 4 days by luciferase reporter gene assay relative to wild type protein; settings: Hepatitis C virus (isolate H77)
T3 sequence (whole entry): T1 sequence (whole entry) with H93C
Summary of the method: as §1, with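 “1a-H77” for “1b-Con1”, “NS5A substitutions M28T, Q30E, Q30R, Y93C,” for “NS5A”, “by” for “from a”, “and” for “expressed as”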

[9] = test system: T1, Nonstructural protein 5A (Hepatitis C virus), Q5L478 [Y93H]; test: Inhibition of NS5A Y93H mutant in HuH7 cell infected HCV genotype 1a H77 assessed as decrease in viral replication after 4 days by luciferase reporter gene assay relative to wild type protein; settings: Hepatitis C virus (isolate H77)
Summary of the method: as §1, with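 “1a-H77” for “1b-Con1”, “NS5A substitutions M28T, Q30E, Q30R, Y93C,” for “NS5A”, “by” for “from a”, “and” for “expressed as”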

[10] = test system: T4, Nonstructural protein 5A (Hepatitis C virus), Q5L478 [Y93N]; test: Inhibition of NS5A Y93N mutant in HuH7 cell infected HCV genotype 1a H77 assessed as decrease in viral replication after 4 days by luciferase reporter gene assay relative to wild type protein; settings: Hepatitis C virus (isolate H77)
T4 sequence (whole entry): T1 sequence (whole entry) with H93N
Summary of the method: as §1, with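 “1a-H77” for “1b-Con1”, “NS5A substitutions M28T, Q30E, Q30R, Y93C,” for “NS5A”, “by” for “from a”, “and” for “expressed as”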

[11] = target: T2, Nonstructural protein 5A (Hepatitis C virus); test: Inhibition of NS5A M28T mutant in HuH7 cell infected HCV genotype 1a H77 assessed as decrease in viral replication after 4 days by luciferase reporter gene assay relative to wild type protein; settings: Hepatitis C virus (isolate H77)
Summary of the method: as §1, with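 “1a-H77” for “1b-Con1”, “NS5A substitutions M28T, Q30E, Q30R, Y93C,” for “NS5A”, “by” for “from a”, “and” for “expressed as”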

[12] = target: T2, Nonstructural protein 5A (Hepatitis C virus); test: Inhibition of NS5A Q30R mutant in HuH7 cell infected HCV genotype 1a H77 assessed as decrease in viral replication after 4 days by luciferase reporter gene assay relative to wild type protein; settings: Hepatitis C virus (isolate H77)
Summary of the method: as §1, with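 “1a-H77” for “1b-Con1”, “NS5A substitutions M28T, Q30E, Q30R, Y93C,” for “NS5A”, “by” for “from a”, “and” for “expressed as”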

[13] = test system: T4, Nonstructural protein 5A (Hepatitis C virus), Q5L478 [Y93N]; test: Inhibition of NS5A Y93N mutant in HuH7 cell infected HCV genotype 1b Con1 assessed as decrease in viral replication after 4 days by luciferase reporter gene assay relative to wild type protein; settings: Hepatitis C virus (isolate Con1); summary of the method: as §1

`COC(=O)N[C@H](C(=O)N1CCC[C@H]1c1nc2cc([C@H]3CC[C@H](c4ccc5[nH]c([C@@H]6CCCN6C(=O)[C@@H](NC(=O)OC)C(C)C)nc5c4)N3c3cc(F)c(N4CCC(c5ccc(F)cc5)CC4)c(F)c3)ccc2[nH]1)C(C)C` gave an AUC(0-inf) [1] of 4590 ng·h/mL, a CLint scaled [2] of 53.3 mL/min/kg and a CLint scaled [3] of under 25 mL/min/kg. For the same compound, the solubility kinetic [4] was 0.9 µM (≈ 0.941 µg/mL) and the logD [5] was 5.8.

Work on `COC(=O)N[C@H](C(=O)N1CCC[C@H]1c1nc2cc([C@H]3CC[C@H](c4ccc5[nH]c([C@@H]6CCCN6C(=O)[C@@H](NC(=O)OC)C(C)C)nc5c4)N3c3cc(F)c(N4CCCCC4)c(F)c3)ccc2[nH]1)C(C)C` yielded an AUC(0-inf) [1] of 1790 ng·h/mL, a fold change (FC) [6] of 1 and a CLint scaled [2] of 187 mL/min/kg. It also gave a CLint scaled [3] of 175 mL/min/kg, a fold change (FC) [7] of 134 and a fold change (FC) [8] of 9. For the same compound, the fold change (FC) [9] was 241, the solubility kinetic [4] was 0.7 µM (≈ 0.666 µg/mL) and the fold change (FC) [10] was 510. The fold change (FC) [11] was 5 and the fold change (FC) [12] was 13.

`COC(=O)N[C@H](C(=O)N1CCC[C@H]1c1nc2ccc([C@H]3CC[C@H](c4ccc5nc([C@@H]6CCCN6C(=O)[C@@H](NC(=O)OC)C(C)C)[nH]c5c4)N3c3ccc(N4CCC(c5ccccc5)CC4)cc3)cc2[nH]1)C(C)C` showed a CLint scaled [2] of 46.7 mL/min/kg, a CLint scaled [3] of under 25 mL/min/kg and a solubility kinetic [4] of 0.82 µM (≈ 0.813 µg/mL). It also gave a logD [5] of 5.4.

In the case of `COC(=O)N[C@H](C(=O)N1CCC[C@H]1c1nc2cc([C@H]3CC[C@H](c4ccc5[nH]c([C@@H]6CCCN6C(=O)[C@@H](NC(=O)OC)C(C)C)nc5c4)N3c3cc(F)c(N4CCC(c5ccccc5)CC4)c(F)c3)ccc2[nH]1)C(C)C`, the AUC(0-inf) [1] is reported as 6830 ng·h/mL, the CLint scaled [2] is reported as 53.3 mL/min/kg and the CLint scaled [3] is reported as under 25 mL/min/kg. The solubility kinetic [4] was 1.1 µM (≈ 1.13 µg/mL).

For `COC(=O)N[C@H](C(=O)N1CCC[C@H]1c1nc2ccc([C@H]3CC[C@H](c4ccc5nc([C@@H]6CCCN6C(=O)[C@@H](NC(=O)OC)C(C)C)[nH]c5c4)N3c3ccc(C4CCCCC4)cc3)cc2[nH]1)C(C)C`, the fold change (FC) [6] was 1, the fold change (FC) [7] was over 90 and the fold change (FC) [8] was over 30. It also gave a fold change (FC) [9] of over 577, a fold change (FC) [11] of over 17 and a fold change (FC) [12] of over 30.

In the case of `COC(=O)N[C@H](C(=O)N1CCC[C@H]1c1nc2cc(F)c([C@H]3CC[C@H](c4cc5[nH]c([C@@H]6CCCN6C(=O)[C@@H](NC(=O)OC)[C@@H](C)OC)nc5cc4F)N3c3cc(F)c(N4CCC(c5ccccc5)CC4)c(F)c3)cc2[nH]1)[C@@H](C)OC`, the fold change (FC) [13] is reported as 0.3, the fold change (FC) [6] is reported as 1 and the fold change (FC) [7] is reported as 2. It also gave a fold change (FC) [8] of 1, a fold change (FC) [9] of 6 and a fold change (FC) [10] of 5. It also gave a fold change (FC) [11] of 1 and a fold change (FC) [12] of 1.

Compound `COC(=O)N[C@H](C(=O)N1CCC[C@H]1c1nc2cc(F)c([C@H]3CC[C@H](c4cc5[nH]c([C@@H]6CCCN6C(=O)[C@@H](NC(=O)OC)C6CCOCC6)nc5cc4F)N3c3cc(F)c(N4CCC(c5ccccc5)CC4)c(F)c3)cc2[nH]1)C1CCOCC1` has a fold change (FC) [7] of 1, a fold change (FC) [9] of 3 and a fold change (FC) [10] of 2.

For `COC(=O)N[C@H](C(=O)N1CCC[C@H]1c1nc2cc(F)c([C@H]3CC[C@H](c4cc5[nH]c([C@@H]6CCCN6C(=O)[C@@H](NC(=O)OC)C6CCOCC6)nc5cc4F)N3c3cc(F)c(N4CCC(c5ccc(F)cc5)CC4)c(F)c3)cc2[nH]1)C1CCOCC1`, the fold change (FC) [7] was 1, the fold change (FC) [9] was 2 and the fold change (FC) [10] was 2.

Work on `COC(=O)N[C@H](C(=O)N1CCC[C@H]1c1nc2ccc([C@H]3CC[C@H](c4ccc5nc([C@@H]6CCCN6C(=O)[C@@H](NC(=O)OC)C(C)C)[nH]c5c4)N3c3ccc(Cl)cc3)cc2[nH]1)C(C)C` yielded a fold change (FC) [6] of 1, a fold change (FC) [7] of 83 and a fold change (FC) [8] of 22. For the same compound, the fold change (FC) [9] was 670, the fold change (FC) [10] was 1160 and the fold change (FC) [11] was 28. The fold change (FC) [12] was 44.

`COC(=O)N[C@H](C(=O)N1CCC[C@H]1c1nc2ccc([C@H]3CC[C@H](c4ccc5nc([C@@H]6CCCN6C(=O)[C@@H](NC(=O)OC)C(C)C)[nH]c5c4)N3c3cc(F)c(N4CCC(c5ccccc5)CC4)c(F)c3)cc2[nH]1)C(C)C` showed a fold change (FC) [13] of 1, a fold change (FC) [6] of 1 and a fold change (FC) [7] of 69. It also gave a fold change (FC) [8] of 6, a fold change (FC) [9] of 72 and a fold change (FC) [10] of 145. The fold change (FC) [11] was 3 and the fold change (FC) [12] was 7.

In the case of `COC(=O)N[C@H](C(=O)N1CCC[C@H]1c1nc2ccc([C@H]3CC[C@H](c4ccc5nc([C@@H]6CCCN6C(=O)[C@@H](NC(=O)OC)C(C)C)[nH]c5c4)N3c3cc(F)c(N4CCC(c5ccc(F)cc5)CC4)c(F)c3)cc2[nH]1)C(C)C`, the fold change (FC) [6] is reported as 2, the fold change (FC) [7] is reported as 20 and the fold change (FC) [8] is reported as 3. The fold change (FC) [9] was 20, the fold change (FC) [10] was 25 and the fold change (FC) [11] was 2. For the same compound, the fold change (FC) [12] was 3.

For `COC(=O)N[C@H](C(=O)N1CCC[C@H]1c1nc2ccc([C@H]3CC[C@H](c4ccc5nc([C@@H]6CCCN6C(=O)[C@@H](NC(=O)OC)C(C)C)[nH]c5c4)N3c3ccc(-c4ccccc4)cc3)cc2[nH]1)C(C)C`, the fold change (FC) [13] was 1, the fold change (FC) [6] was 1 and the fold change (FC) [7] was 47. The fold change (FC) [8] was 24, the fold change (FC) [9] was 329 and the fold change (FC) [10] was 827. The fold change (FC) [12] was 10.

`COC(=O)N[C@H](C(=O)N1CCC[C@H]1c1nc2cc(F)c([C@H]3CC[C@H](c4cc5[nH]c([C@@H]6CCCN6C(=O)[C@@H](NC(=O)OC)C(C)C)nc5cc4F)N3c3cc(F)c(N4CCC(c5ccccc5)CC4)c(F)c3)cc2[nH]1)C(C)C` gave a fold change (FC) [13] of 1, a fold change (FC) [6] of 1 and a fold change (FC) [7] of 12. It also gave a fold change (FC) [8] of 6, a fold change (FC) [9] of 49 and a fold change (FC) [10] of 50. The fold change (FC) [11] was 1 and the fold change (FC) [12] was 2.
